Measurements as given in ChEMBL document CHEMBL4118286, “Design, synthesis and evaluation of novel bivalent β-carboline derivatives as multifunctional agents for the treatment of Alzheimer's disease” (Bioorg Med Chem, 2018).
The source made the active and inactive calls. The calls are words filed in the database; no cut-off is given here.

Assays:
Acetylcholinesterase = Acetylcholinesterase (Electrophorus electricus, UniProt O42275); test: Inhibition of electric eel AChE using acetylthiocholine iodide as substrate preincubated for 2 mins followed by substrate addition and measured after 2 mins by Ellman's method
Cholinesterase = Cholinesterase (Equus caballus, UniProt P81908); test: Inhibition of equine serum BChE using butyrylthiocholine iodide as substrate preincubated for 2 mins followed by substrate addition and measured after 2 mins by Ellman's method
Outline: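 Equine serum BuChE (Type VI-S) inhibition measured by the Ellman method. IC50 is the inhibitor concentration giving 50% enzyme inactivation, reported as mean ± SEM of three experiments.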

[1] = Selectivity index, ratio of IC50 for electric eel AChE to IC50 for equine serum BChE
Outline: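 Electric eel AChE (Type VI-S) and equine serum BuChE (Type VI-S) were each assayed by the Ellman method, with IC50 as mean ± SEM of three experiments. Selectivity index was calculated as IC50(AChE)/IC50(BuChE).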

[2] = target: Amyloid-beta precursor protein (Homo sapiens) (UniProt P05067); test: Inhibition of self-induced human amyloid beta (1 to 42) aggregation at 25 uM after 24 hrs by thioflavin-T based fluorescence assay relative to control
Outline: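 Thioflavin T fluorescence assay of self-induced Aβ1-42 aggregation, with test compound present at 25 μM and resveratrol as the positive control. Inhibition is given in percent as mean ± SD of at least three independent experiments.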

[3] = Neurotoxicity against human SH-SY5Y cells assessed as cell viability at 1 uM after 24 hrs by MTT assay relative to control; assay type: toxicity, cell-based; conditions: read-out: Activity
Outline: (§1)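 Cytotoxicity assay: SH-SY5Y cells were incubated with compound at 1, 2.5, 5 or 10 μM for 24 h. Viability was determined by MTT and expressed as percent of control, mean ± SD of 3 independent experiments.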

[4] = Neurotoxicity against human SH-SY5Y cells assessed as cell viability at 2.5 uM after 24 hrs by MTT assay relative to control; assay type: toxicity, cell-based; conditions: read-out: Activity; outline: as §1
[5] = Neurotoxicity against human SH-SY5Y cells assessed as cell viability at 5 uM after 24 hrs by MTT assay relative to control; assay type: toxicity, cell-based; conditions: read-out: Activity; outline: as §1
[6] = Neurotoxicity against human SH-SY5Y cells assessed as cell viability at 10 uM after 24 hrs by MTT assay relative to control; assay type: toxicity, cell-based; conditions: read-out: Activity; outline: as §1
SH-SY5Y [7] = test: Neuroprotective activity against amyloid beta (1 to 42)-induced neurodegeneration in human SH-SY5Y cells assessed as cell viability at 1 uM after 48 hrs by MTT assay (reference value: 54.2%); assay type: functional; conditions: read-out: Activity
Outline: (§2)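 SH-SY5Y neuroblastoma cells were exposed to Aβ1-42 (30 μM) for 48 h, with or without compound at 1 or 5 μM. Viability was measured by MTT assay against Aβ1-42-only and untreated controls. Data are mean ± SEM of three experiments, each run in triplicate.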

SH-SY5Y [8] = test: Neuroprotective activity against amyloid beta (1 to 42)-induced neurodegeneration in human SH-SY5Y cells assessed as cell viability at 5 uM after 48 hrs by MTT assay (reference value: 54.2%); assay type: functional; conditions: read-out: Activity; outline: as §2
SH-SY5Y [9] = test: Neuroprotective activity against H2O2-induced oxidative stress in human SH-SY5Y cells assessed as cell viability at 1 uM after 24 hrs by MTT assay (reference value: 57.2%); assay type: functional; conditions: read-out: Activity
Outline: (§3)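 SH-SY5Y cells were treated with H₂O₂ (300 μM) for 24 h, with compound (1 or 5 μM) co-treated. Viability was read by MTT and compared with H₂O₂-only and untreated controls. Data are mean ± SEM of three experiments, each run in triplicate.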

SH-SY5Y [10] = test: Neuroprotective activity against H2O2-induced oxidative stress in human SH-SY5Y cells assessed as cell viability at 5 uM after 24 hrs by MTT assay (reference value: 57.2%); assay type: functional; conditions: read-out: Activity; outline: as §3
SH-SY5Y [11] = test: Neuroprotective activity against okadaic acid-induced cell death in human SH-SY5Y cells assessed as cell viability at 1 uM after 24 hrs by MTT assay (reference value: 53.1%); assay type: functional; conditions: read-out: Activity
SH-SY5Y [12] = test: Neuroprotective activity against amyloid beta (1 to 42)-induced neurodegeneration in human SH-SY5Y cells assessed as increase in cell viability at 1 to 5 uM after 48 hrs by MTT assay; assay type: functional, cell-based; outline: as §2
SH-SY5Y [13] = test: Neurotoxicity against human SH-SY5Y cells assessed as decrease in cell viability at 1 to 10 uM after 24 hrs by MTT assay; assay type: toxicity, cell-based; outline: as §1
[14] = target: Cholinesterase (Equus caballus) (UniProt P81908); test: Potency index, ratio of donepezil IC50 to compound IC50 for equine serum BChE
SH-SY5Y [15] = test: Neuroprotective activity against amyloid beta (1 to 42)-induced neurodegeneration in human SH-SY5Y cells assessed as increase in cell viability at 1 uM after 48 hrs by MTT assay; assay type: functional, cell-based; outline: as §2
SH-SY5Y [16] = test: Neuroprotective activity against okadaic acid-induced cell death in human SH-SY5Y cells assessed as increase in cell viability at 1 uM after 24 hrs by MTT assay; assay type: functional, cell-based

Sequence of Amyloid-beta precursor protein (Homo sapiens) (P05067 whole entry): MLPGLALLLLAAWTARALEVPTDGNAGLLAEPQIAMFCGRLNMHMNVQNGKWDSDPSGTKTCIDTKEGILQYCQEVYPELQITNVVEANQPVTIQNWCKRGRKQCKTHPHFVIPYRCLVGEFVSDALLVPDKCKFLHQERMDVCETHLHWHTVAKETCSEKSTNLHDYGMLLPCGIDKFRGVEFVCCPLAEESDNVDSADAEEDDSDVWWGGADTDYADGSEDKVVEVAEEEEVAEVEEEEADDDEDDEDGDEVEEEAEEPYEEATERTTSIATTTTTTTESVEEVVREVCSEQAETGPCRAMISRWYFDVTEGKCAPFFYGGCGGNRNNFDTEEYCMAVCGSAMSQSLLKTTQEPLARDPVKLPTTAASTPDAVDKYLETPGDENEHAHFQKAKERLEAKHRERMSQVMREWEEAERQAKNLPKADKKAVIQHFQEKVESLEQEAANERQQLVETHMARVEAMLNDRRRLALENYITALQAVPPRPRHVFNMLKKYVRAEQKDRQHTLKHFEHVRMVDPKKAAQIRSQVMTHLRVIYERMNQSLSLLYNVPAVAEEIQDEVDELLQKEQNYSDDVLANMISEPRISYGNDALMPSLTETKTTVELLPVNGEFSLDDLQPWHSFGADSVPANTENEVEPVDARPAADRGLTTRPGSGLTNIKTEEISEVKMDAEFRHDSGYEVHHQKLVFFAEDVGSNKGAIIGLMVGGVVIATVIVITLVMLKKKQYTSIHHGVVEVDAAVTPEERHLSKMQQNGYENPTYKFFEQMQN
Sequence of Acetylcholinesterase (O42275 whole entry): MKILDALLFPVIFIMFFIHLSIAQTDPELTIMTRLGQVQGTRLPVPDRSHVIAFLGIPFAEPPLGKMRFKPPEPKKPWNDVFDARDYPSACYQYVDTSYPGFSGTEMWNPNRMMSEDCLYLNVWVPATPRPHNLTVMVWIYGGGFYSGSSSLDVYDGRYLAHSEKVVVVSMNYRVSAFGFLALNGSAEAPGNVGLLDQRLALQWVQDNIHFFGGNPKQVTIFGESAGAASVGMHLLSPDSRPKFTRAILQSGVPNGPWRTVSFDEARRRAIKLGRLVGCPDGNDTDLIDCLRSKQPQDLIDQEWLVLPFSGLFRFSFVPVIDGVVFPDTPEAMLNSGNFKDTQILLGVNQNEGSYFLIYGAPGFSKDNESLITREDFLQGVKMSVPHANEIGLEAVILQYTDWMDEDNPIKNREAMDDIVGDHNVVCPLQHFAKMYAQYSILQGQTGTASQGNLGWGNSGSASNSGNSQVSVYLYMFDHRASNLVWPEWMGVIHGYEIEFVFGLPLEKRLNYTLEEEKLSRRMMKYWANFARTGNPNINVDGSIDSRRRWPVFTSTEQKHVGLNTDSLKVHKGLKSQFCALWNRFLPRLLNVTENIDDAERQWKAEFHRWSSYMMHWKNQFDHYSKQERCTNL
Sequence of Cholinesterase (P81908 whole entry): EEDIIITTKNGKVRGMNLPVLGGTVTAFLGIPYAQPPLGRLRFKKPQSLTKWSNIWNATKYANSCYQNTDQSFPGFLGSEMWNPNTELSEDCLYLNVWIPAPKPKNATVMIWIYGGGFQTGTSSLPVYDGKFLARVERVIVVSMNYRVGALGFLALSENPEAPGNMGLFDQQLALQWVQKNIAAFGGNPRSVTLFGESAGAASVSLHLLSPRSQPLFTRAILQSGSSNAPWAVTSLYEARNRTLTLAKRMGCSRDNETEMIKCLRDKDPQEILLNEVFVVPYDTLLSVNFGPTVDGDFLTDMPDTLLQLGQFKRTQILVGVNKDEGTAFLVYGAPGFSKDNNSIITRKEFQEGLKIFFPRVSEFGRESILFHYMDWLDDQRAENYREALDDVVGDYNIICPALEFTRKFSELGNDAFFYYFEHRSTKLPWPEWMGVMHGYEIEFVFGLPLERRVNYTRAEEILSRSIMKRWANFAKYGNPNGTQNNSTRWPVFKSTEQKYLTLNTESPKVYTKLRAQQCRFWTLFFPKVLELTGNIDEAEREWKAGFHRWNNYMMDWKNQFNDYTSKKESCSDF
Sequence of Cholinesterase (Equus caballus) (P81908 whole entry): as above

Structure (SMILES) | IC50 (Acetylcholinesterase) | IC50 (Cholinesterase) | Ratio IC50 [1] | IC50 (Acetylcholinesterase; read-out: IC50) [µM] | inhibition [2] | IC50 (Cholinesterase; read-out: IC50) [µM] | also measured
COC(=O)c1cc2c3ccccc3n(CCCN3CCN(CCCn4c5ccccc5c5cc(C(=O)OC)nc(-c6ccccc6)c54)CC3)c2c(-c2ccccc2)n1 | Not Active | Not Active | inactive |  |  |  | 
COC(=O)C1Cc2c([nH]c3ccccc23)C(C)N1C(=O)CCN1CCN(CCC(=O)N2C(C(=O)OC)Cc3c([nH]c4ccccc34)C2C)CC1 (centres undefined) |  |  |  | 19.9 | 65.6% |  | viability at 24 h, 1 µM [3]: 103%; viability at 24 h, 2.5 µM [4]: 99.9%; viability at 24 h, 5 µM [5]: 102%; viability at 24 h, 10 µM [6]: 90.9%; viability at 1 µM (SH-SY5Y [7]): 95.4%; viability at 5 µM (SH-SY5Y [8]): 85.4%; viability at 1 µM (SH-SY5Y [9]): 82.2%; viability at 5 µM (SH-SY5Y [10]): 76%; viability at 1 µM (SH-SY5Y [11]): 97.1%
COC(=O)c1cc2c3ccccc3n(CCCN(C)CCN(C)CCCn3c4ccccc4c4cc(C(=O)OC)nc(-c5ccccc5)c43)c2c(-c2ccccc2)n1 |  |  | 184 | 147 | 25.4% | 0.8 | viability at 24 h, 1 µM [3]: 98.2%; viability at 24 h, 2.5 µM [4]: 93.2%; viability at 24 h, 5 µM [5]: 93.7%; Activity (SH-SY5Y [12]): inactive
COC(=O)C1Cc2c([nH]c3ccccc23)C(C)N1 (centres undefined) | Not Active | Not Active | inactive |  |  |  | 
COC(=O)c1cc2c3ccccc3n(CCCN3CCN(CCCn4c5ccccc5c5cc(C(=O)OC)nc(C)c54)CC3)c2c(C)n1 |  |  | 16 | 11.2 | inactive | 0.7 | Activity (SH-SY5Y [13]): Toxic; Ratio IC50 [14]: 4
COC(=O)c1cc2c3ccccc3n(CCCCN(C)CCN(C)CCCCn3c4ccccc4c4cc(C(=O)OC)nc(-c5ccccc5)c43)c2c(-c2ccccc2)n1 |  |  | 8.7 | 15.7 | 71.5% | 1.8 | Activity (SH-SY5Y [13]): Toxic
COC(=O)C1Cc2c([nH]c3ccccc23)CN1 (centres undefined) | Not Active | Not Active | inactive |  |  |  | 
COC(=O)C1Cc2c([nH]c3ccccc23)CN1C(=O)CCN(C)CCN(C)CCC(=O)N1Cc2[nH]c3ccccc3c2CC1C(=O)OC (centres undefined) |  |  | 0.9 | 25.4 | 59.2% | 27 | 
COC(=O)C1Cc2c([nH]c3ccccc23)C(C)N1C(=O)CN(C)CCN(C)CC(=O)N1C(C(=O)OC)Cc2c([nH]c3ccccc23)C1C (centres undefined) |  |  | 4.3 | 39.8 | 72.3% | 9 | Activity (SH-SY5Y [13]): Toxic
COC(=O)C1Cc2c([nH]c3ccccc23)C(c2ccccc2)N1C(=O)CCN1CCN(CCC(=O)N2C(C(=O)OC)Cc3c([nH]c4ccccc34)C2c2ccccc2)CC1 (centres undefined) |  |  | 85.6 | 488 | 41.9% | 5.7 | 
COC(=O)c1cc2c3ccccc3n(CCCN(C)CCN(C)CCCn3c4ccccc4c4cc(C(=O)OC)nc(C)c43)c2c(C)n1 |  |  | 6.4 | 99.1 | inactive | 15.4 | 
COC(=O)C1Cc2c([nH]c3ccccc23)C(C)N1C(=O)CCN(C)CCN(C)CCC(=O)N1C(C(=O)OC)Cc2c([nH]c3ccccc23)C1C (centres undefined) |  |  | 10.6 | 18 | 82.7% | 1.7 | viability at 24 h, 1 µM [3]: 106%; viability at 24 h, 2.5 µM [4]: 92.8%; viability at 24 h, 5 µM [5]: 92.4%; Activity (SH-SY5Y [15]): Active; viability at 1 µM (SH-SY5Y [9]): 100%; viability at 5 µM (SH-SY5Y [10]): 42.1%; Activity (SH-SY5Y [16]): Active
COC(=O)C1Cc2c([nH]c3ccccc23)CN1C(=O)CN1CCN(CC(=O)N2Cc3[nH]c4ccccc4c3CC2C(=O)OC)CC1 (centres undefined) | Not Active | Not Active | inactive |  |  |  | 
COC(=O)c1cc2c3ccccc3n(CCCCN3CCN(CCCCn4c5ccccc5c5cc(C(=O)OC)nc(-c6ccccc6)c54)CC3)c2c(-c2ccccc2)n1 | Not Active | Not Active | inactive |  |  |  | 
COC(=O)c1cc2c3ccccc3n(CCCCN3CCN(CCCCn4c5ccccc5c5cc(C(=O)OC)nc(C)c54)CC3)c2c(C)n1 |  |  | 1.2 | 11.6 | inactive | 9.7 | 
COC(=O)C1Cc2c([nH]c3ccccc23)C(c2ccccc2)N1C(=O)CCCN1CCN(CCCC(=O)N2C(C(=O)OC)Cc3c([nH]c4ccccc34)C2c2ccccc2)CC1 (centres undefined) | Not Active | Not Active | inactive |  |  |  | 
COC(=O)C1Cc2c([nH]c3ccccc23)C(c2ccccc2)N1C(=O)CN(C)CCN(C)CC(=O)N1C(C(=O)OC)Cc2c([nH]c3ccccc23)C1c1ccccc1 (centres undefined) |  |  | 4.4 | 64 | 65.1% | 14.6 | 
COC(=O)c1cc2c([nH]c3ccccc32)c(C)n1 | Not Active | Not Active | inactive |  |  |  | 
COC(=O)C1Cc2c([nH]c3ccccc23)C(c2ccccc2)N1 (centres undefined) | Not Active | Not Active | inactive |  |  |  | 
COC(=O)c1cc2c3ccccc3n(CCCCN(C)CCN(C)CCCCn3c4ccccc4c4cc(C(=O)OC)nc(C)c43)c2c(C)n1 |  |  | 6.4 | 9.6 | 65.5% | 1.5 | Activity (SH-SY5Y [13]): Toxic
COC(=O)C1Cc2c([nH]c3ccccc23)C(C)N1C(=O)CN1CCN(CC(=O)N2C(C(=O)OC)Cc3c([nH]c4ccccc34)C2C)CC1 (centres undefined) | Not Active |  | inactive |  | 50.8% | 20.9 | 
COC(=O)c1cc2c([nH]c3ccccc32)c(-c2ccccc2)n1 | Not Active | Not Active | inactive |  |  |  | 
COC(=O)C1Cc2c([nH]c3ccccc23)C(C)N1C(=O)CCCN1CCN(CCCC(=O)N2C(C(=O)OC)Cc3c([nH]c4ccccc34)C2C)CC1 (centres undefined) |  |  | 15.8 | 44.2 | 85.7% | 2.8 | viability at 24 h, 1 µM [3]: 98.6%; viability at 24 h, 2.5 µM [4]: 99.1%; viability at 24 h, 5 µM [5]: 101%; viability at 24 h, 10 µM [6]: 90.8%; Activity (SH-SY5Y [15]): Active; viability at 1 µM (SH-SY5Y [9]): 90.4%; viability at 5 µM (SH-SY5Y [10]): 85.5%; viability at 1 µM (SH-SY5Y [11]): 101%
